Experimental data as given in ChEMBL document CHEMBL5724801, “EUbOPEN Chemogenomics Library - Multiplex” (2024).
Values joined by “and” are separate entries in the source; they are usually repeats but may differ in a detail not shown here. Equal entries are not always repeated.

What was measured:
U2OS = test: Multiplex assay against U2OS; type: toxicity, cell-based; conditions: human
Procedure, shortened: (§1)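 Cells were classed with CellPathfinder machine-learning gating, first as Hoechst high-intensity objects or normal cells, then (normal cells) as healthy, pyknosed or fragmented nuclei, and finally (pyknosed cells) as mitotic or apoptotic. Staining of live cells at seeding used Hoechst33342, BioTracker Green Microtubule Cytoskeleton Dye, MitoTracker Red and Annexin V Alexa Fluor 680, with imaging on a CQ1 microscope at 37°C and 5% CO2 after compound addition. Tubulin, mitochondrial-mass and membrane-permeability phenotypes are per cents of healthy-nucleus cells.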

HEK-293T = test: Multiplex assay against HEK293T; type: toxicity, cell-based; conditions: human; procedure, shortened: as §1
[1] = 24 h, 10 µM, compound concentration 10 uM
[2] = 48 h, 1 µM, compound concentration 1 uM
[3] = 48 h, 10 µM, compound concentration 10 uM
[4] = 12 h, 1 µM, compound concentration 1 uM
[5] = 12 h, 10 µM, compound concentration 10 uM
[6] = 24 h, 1 µM, compound concentration 1 uM

O=C(O)c1cc2ccccc2c(Cc2c(O)c(C(=O)O)cc3ccccc23)c1O [PAMOIC ACID]
Population Healthy Nuclei (%) (U2OS; [1]): 76% and 79%
Population Hoechst High Intensity Objects (%) (U2OS; [1]): 3% and 1%
Population Membrane Permeable-Phenotype (%) (U2OS; [1]): 5% and 7%
Population Mitochondria Different-Phenotype (%) (U2OS; [1]): 2% and 3%
Population Mitotic Cells (%) (U2OS; [1]): 17% and 9%
Population Normal (%) (U2OS; [1]): 96% and 98%
Population Pyknosed Nuclei (%) (U2OS; [1]): 5% and 6%
Population Tubulin-Different-Phenotype (%) (U2OS; [1]): 3% and 7%
Total Cell Count (U2OS; [1]): 314 and 163
Population Apoptotic (%) (U2OS; [2]): 83% and 90%
Population Fragmented Nuclei (%) (U2OS; [2]): 16% and 11%
Population Healthy Nuclei (%) (U2OS; [2]): 74% and 76%
Population Hoechst High Intensity Objects (%) (U2OS; [2]): 1% and 2%
Population Membrane Permeable-Phenotype (%) (U2OS; [2]): 2% and 9%
Population Mitochondria Different-Phenotype (%) (U2OS; [2]): 1% and 3%
Population Mitotic Cells (%) (U2OS; [2]): 16% and 10%
Population Normal (%) (U2OS; [2]): 98% and 97%
Population Pyknosed Nuclei (%) (U2OS; [2]): 9% and 11%
Population Tubulin-Different-Phenotype (%) (U2OS; [2]): 2% and 5%
Total Cell Count (U2OS; [2]): 469 and 177
Population Apoptotic (%) (U2OS; [3]): 96% and 89%
Population Fragmented Nuclei (%) (U2OS; [3]): 15% and 20%
Population Healthy Nuclei (%) (U2OS; [3]): 77% and 66%
Population Hoechst High Intensity Objects (%) (U2OS; [3]): 3% and 0%
Population Membrane Permeable-Phenotype (%) (U2OS; [3]): 5% and 6%
Population Mitochondria Different-Phenotype (%) (U2OS; [3]): 1% and 2%
Population Mitotic Cells (%) (U2OS; [3]): 3% and 10%
Population Normal (%) (U2OS; [3]): 96% and 99%
Population Pyknosed Nuclei (%) (U2OS; [3]): 6% and 13%
Population Tubulin-Different-Phenotype (%) (U2OS; [3]): 4% and 2%
Total Cell Count (U2OS; [3]): 455 and 218
Population Apoptotic (%) (HEK-293T; [4]): 30% and 58%
Population Fragmented Nuclei (%) (HEK-293T; [4]): 9% and 7%
Population Healthy Nuclei (%) (HEK-293T; [4]): 77%
Population Hoechst High Intensity Objects (%) (HEK-293T; [4]): 7% and 6%
Population Membrane Permeable-Phenotype (%) (HEK-293T; [4]): 0%
Population Mitochondria Different-Phenotype (%) (HEK-293T; [4]): 38% and 60%
Population Mitotic Cells (%) (HEK-293T; [4]): 69% and 41%
Population Normal (%) (HEK-293T; [4]): 92% and 93%
Population Pyknosed Nuclei (%) (HEK-293T; [4]): 12% and 15%
Population Tubulin-Different-Phenotype (%) (HEK-293T; [4]): 23% and 21%
Total Cell Count (HEK-293T; [4]): 432 and 303
Population Apoptotic (%) (HEK-293T; [5]): 34% and 52%
Population Fragmented Nuclei (%) (HEK-293T; [5]): 8% and 4%
Population Healthy Nuclei (%) (HEK-293T; [5]): 79% and 81%
Population Hoechst High Intensity Objects (%) (HEK-293T; [5]): 8%
Population Membrane Permeable-Phenotype (%) (HEK-293T; [5]): 0%
Population Mitochondria Different-Phenotype (%) (HEK-293T; [5]): 44% and 55%
Population Mitotic Cells (%) (HEK-293T; [5]): 65% and 47%
Population Normal (%) (HEK-293T; [5]): 91%
Population Pyknosed Nuclei (%) (HEK-293T; [5]): 12% and 13%
Population Tubulin-Different-Phenotype (%) (HEK-293T; [5]): 34% and 26%
Total Cell Count (HEK-293T; [5]): 446 and 275
Population Apoptotic (%) (HEK-293T; [6]): 29% and 40%
Population Fragmented Nuclei (%) (HEK-293T; [6]): 8% and 5%
Population Healthy Nuclei (%) (HEK-293T; [6]): 78% and 86%
Population Hoechst High Intensity Objects (%) (HEK-293T; [6]): 6%
Population Membrane Permeable-Phenotype (%) (HEK-293T; [6]): 1% and 0%
Population Mitochondria Different-Phenotype (%) (HEK-293T; [6]): 22% and 39%
Population Mitotic Cells (%) (HEK-293T; [6]): 70% and 59%
Population Normal (%) (HEK-293T; [6]): 93%
Population Pyknosed Nuclei (%) (HEK-293T; [6]): 12% and 7%
Population Tubulin-Different-Phenotype (%) (HEK-293T; [6]): 16%
Total Cell Count (HEK-293T; [6]): 559 and 378
Population Apoptotic (%) (HEK-293T; [1]): 29% and 41%
Population Fragmented Nuclei (%) (HEK-293T; [1]): 9% and 5%
Population Healthy Nuclei (%) (HEK-293T; [1]): 75% and 79%
Population Hoechst High Intensity Objects (%) (HEK-293T; [1]): 5% and 7%
Population Membrane Permeable-Phenotype (%) (HEK-293T; [1]): 0%
Population Mitochondria Different-Phenotype (%) (HEK-293T; [1]): 27% and 43%
Population Mitotic Cells (%) (HEK-293T; [1]): 70% and 58%
Population Normal (%) (HEK-293T; [1]): 94% and 92%
Population Pyknosed Nuclei (%) (HEK-293T; [1]): 14% and 15%
Population Tubulin-Different-Phenotype (%) (HEK-293T; [1]): 22% and 18%
Total Cell Count (HEK-293T; [1]): 592 and 365
Population Apoptotic (%) (HEK-293T; [2]): 18% and 48%
Population Fragmented Nuclei (%) (HEK-293T; [2]): 11% and 8%
Population Healthy Nuclei (%) (HEK-293T; [2]): 81% and 84%
Population Hoechst High Intensity Objects (%) (HEK-293T; [2]): 2% and 7%
Population Membrane Permeable-Phenotype (%) (HEK-293T; [2]): 1% and 0%
Population Mitochondria Different-Phenotype (%) (HEK-293T; [2]): 13% and 27%
Population Mitotic Cells (%) (HEK-293T; [2]): 81% and 51%
Population Normal (%) (HEK-293T; [2]): 97% and 92%
Population Pyknosed Nuclei (%) (HEK-293T; [2]): 7% and 6%
Population Tubulin-Different-Phenotype (%) (HEK-293T; [2]): 10% and 11%
Total Cell Count (HEK-293T; [2]): 998 and 494
Population Apoptotic (%) (HEK-293T; [3]): 24% and 36%
Population Fragmented Nuclei (%) (HEK-293T; [3]): 13% and 11%
Population Healthy Nuclei (%) (HEK-293T; [3]): 79% and 82%
Population Hoechst High Intensity Objects (%) (HEK-293T; [3]): 3% and 7%
Population Membrane Permeable-Phenotype (%) (HEK-293T; [3]): 0%
Population Mitochondria Different-Phenotype (%) (HEK-293T; [3]): 18% and 27%
Population Mitotic Cells (%) (HEK-293T; [3]): 75% and 64%
Population Normal (%) (HEK-293T; [3]): 96% and 92%
Population Pyknosed Nuclei (%) (HEK-293T; [3]): 7% and 5%
Population Tubulin-Different-Phenotype (%) (HEK-293T; [3]): 10% and 12%
Total Cell Count (HEK-293T; [3]): 879 and 517
